The species entered for assay [1] is Rattus norvegicus. The assay can be described thus: In vitro inhibitory concentration producing 90% reduction in maximum contraction produced by KCl (20 mmol) in isolated aorta of rat. The assay is classed as functional. Summed up:
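Isolated aortic tissue recorded isometrically via force-displacement transducers; equilibrated 90 min at 2 g resting tension, contracted with 20 mmol KCl, then cumulative concentration-response relaxation, each concentration added once the prior maximal effect developed. Glibenclamide 5 μM tested for reversal of relaxation. Drugs dissolved in DMSO. Mean EC90 ± SEM, number of experiments given.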

In assay [2] the test system is Rattus norvegicus. In words: The compound was evaluated for hypotensive activity in anaesthetized Sprague Dawley rats on intravenous administration. The assay is classed as functional. Summed up:
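Male Sprague Dawley rats (280–350 g), pentobarbitone 60 mg/kg ip, ventilated; carotid blood pressure recorded. 15-min iv infusion via jugular vein, one per rat, vehicle PEG 200 with 0.01 N HCl diluted 1:10 in saline. Max MBP change over ≥30 min; two or more doses in 3–4 rats; dose giving 30 mmHg fall by linear regression vs log dose.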

As a reminder, the IC90 is the concentration at which the effect reaches the 90% level. A higher IC90 goes with weaker potency.

As for `CCC/N=C(\S)[C@]1(c2cccnc2)CCCC[S+]1[O-]` (some centres not stated), the IC90 in the assay filed under Rattus norvegicus [1] (Rattus norvegicus, Aorta) worked out at 0.6 µM.
Compound `CNC(=S)[C@]1(c2cccnc2)CCCC[S@+]1[O-]` yielded an IC90 in the assay filed under Rattus norvegicus [1] (Rattus norvegicus, Aorta) of over 30 µM.
As to `C/N=C(\S)[C@]1(c2ccc(Cl)c(Cl)c2)CCCC[S+]1[O-]` (some centres not stated), in the assay with Rattus norvegicus [2], the ED30 was 1.28 mg/kg. In addition, the 90% effect level in the assay filed under Rattus norvegicus [1] (Rattus norvegicus, Aorta) (IC90) was put at 0.3 µM.
In the case of `C/N=C(\S)[C@]1(c2cc(Cl)cc(Cl)c2)CCCC[S+]1[O-]` (some centres not stated), the 90% effect level in the assay listed under Rattus norvegicus [1] (Rattus norvegicus, Aorta) (IC90) was put at 0.4 µM.
In the assay filed under Rattus norvegicus [1] (Rattus norvegicus, Aorta), `C/N=C(\S)[C@]1(c2cccc(C(=O)O)c2)CCCC[S+]1[O-]` (some centres not stated) displayed an IC90 of over 30 µM.
Still for that read-out and setting: for `C/N=C(\S)[C@]1(c2ccccn2)CCCC[S+]1[O-]` (some centres not stated) the value was over 30 µM; for `C/N=C(\S)[C@]1(c2cccc(C(N)=O)c2)CCCC[S+]1[O-]` (some centres not stated), 12 µM; for `COC(=N)[C@]1(c2cccnc2)CCCC[S+]1[O-]` (some centres not stated), over 30 µM.
In the assay filed under Rattus norvegicus [1] (Rattus norvegicus, Aorta), `[O-][S+]1CCCC[C@]1(/C(S)=N/c1ccccc1)c1cccnc1` (some centres not stated) displayed an IC90 of over 30 µM.
`C/N=C(\S)[C@]1(c2cccnc2)CCCS1`: the IC90 in the assay filed under Rattus norvegicus [1] (Rattus norvegicus, Aorta) was over 30 µM.
As to `C/N=C(\S)[C@]1(c2cccc(F)c2)CCCC[S+]1[O-]` (some centres not stated), it took 7 µM to reach the 90% level in the assay listed under Rattus norvegicus [1] (Rattus norvegicus, Aorta) (IC90).
Same read-out and setting: for `C/N=C(/S)[C@]1(c2cccnc2)CCCCS1(=O)=O` the value was over 30 µM; for `[O-][S+]1CCCC[C@]1(CS)c1cccnc1` (some centres not stated), over 30 µM.
`C/N=C(/S)[C@]1(c2cccnc2)CCCC[S@@+]1[O-]` (stereo in doubt; 8c) [APRIKALIM] gave an IC90 in the assay filed under Rattus norvegicus [1] of over 30 µM.
For `C/N=C(\S)[C@]1(c2cccc(C#N)c2)CCCC[S+]1[O-]` (some centres not stated), in the assay with Rattus norvegicus [2], the ED30 turned out to be 0.63 mg/kg. Moreover, the IC90 in the assay filed under Rattus norvegicus [1] (Rattus norvegicus, Aorta) came out at 1.6 µM.
As to `C/N=C(\S)[C@]1(c2cccnc2)OCCCS1`, in the assay listed under Rattus norvegicus [1] (Rattus norvegicus, Aorta), the IC90 was over 30 µM.
With `CNC(=O)[C@]1(c2cccnc2)CCCC[S+]1[O-]` (some centres not stated), the IC90 in the assay filed under Rattus norvegicus [1] (Rattus norvegicus, Aorta) was over 30 µM.
`C/N=C(\S)[C@]1(c2ccncc2)CCCC[S+]1[O-]` (some centres not stated): the IC90 in the assay listed under Rattus norvegicus [1] (Rattus norvegicus, Aorta) was found to be 25 µM.
The compound `CC/N=C(\S)[C@]1(c2cccnc2)CCCC[S+]1[O-]` (some centres not stated) displayed an ED30 in the assay with Rattus norvegicus [2] of 0.15 mg/kg. In the assay filed under Rattus norvegicus [1] (Rattus norvegicus, Aorta), this compound registered an IC90 of 0.3 µM.
`C/N=C(\S)C1(c2cccnc2)CCCC1` displayed a 90% effect concentration (IC90) in the assay filed under Rattus norvegicus [1] (Rattus norvegicus, Aorta) of 30 µM.
Compound `N#C[C@]1(c2cccnc2)CCCC[S+]1[O-]` (some centres not stated) showed an IC90 in the assay listed under Rattus norvegicus [1] (Rattus norvegicus, Aorta) of over 30 µM.
For `C/N=C(\S)[C@]1(c2ccns2)CCCC[S+]1[O-]` (some centres not stated), the IC90 in the assay filed under Rattus norvegicus [1] (Rattus norvegicus, Aorta) was 7 µM.
For `CC1(C)Oc2ccc(C#N)cc2C(N2CCCC2=O)C1O` (configuration not stated) [CROMAKALIM], the ED30 in the assay with Rattus norvegicus [2] was 0.06 mg/kg. In addition, in the assay filed under Rattus norvegicus [1] (Rattus norvegicus, Aorta), it took 0.2 µM to reach the 90% level (IC90).
For `C/N=C(/S)[C@]1(c2cccnc2)CCCC[S@@+]1[O-]` (stereo in doubt; 8b) [APRIKALIM], the IC90 in the assay filed under Rattus norvegicus [1] came out at 0.4 µM.
`C/N=C(\S)[C@]1(c2ccc3ccccc3c2)CCCC[S+]1[O-]` (some centres not stated): it took 2 µM to reach the 90% level in the assay listed under Rattus norvegicus [1] (Rattus norvegicus, Aorta) (IC90).
As for `CCCC/N=C(\S)[C@]1(c2cccnc2)CCCC[S+]1[O-]` (some centres not stated), the ED30 in the assay on Rattus norvegicus [2] came to 1.5 mg/kg. Further, in the assay listed under Rattus norvegicus [1] (Rattus norvegicus, Aorta), the IC90 turned out to be 8 µM.
The compound `[O-][S+]1CCCC[C@]1(CO)c1cccnc1` (some centres not stated) gave an IC90 in the assay filed under Rattus norvegicus [1] (Rattus norvegicus, Aorta) of over 30 µM.
The same measure, in the same setting: for `C/N=C(\S)[C@]1(c2ccccc2)CCCC[S+]1[O-]` (some centres not stated) the value was 9.5 µM; for `C/N=C(\S)C1(c2cccnc2)SCCCS1`, over 30 µM.
`C/N=C(\S)[C@]1(c2cnc3ccccc3c2)CCCC[S+]1[O-]` (some centres not stated) had an ED30 in the assay on Rattus norvegicus [2] of 0.04 mg/kg. In the assay filed under Rattus norvegicus [1] (Rattus norvegicus, Aorta), this compound had an IC90 of 0.06 µM.
For the compound `C/N=C(\S)[C@]1(c2cccnc2)CCCCS1`, the ED30 with Rattus norvegicus [2] came out at 1.5 mg/kg. The same compound registered an IC90 in the assay filed under Rattus norvegicus [1] (Rattus norvegicus, Aorta) of over 30 µM.
Turning to `C/N=C(\S)[C@]1(c2cccc(C(F)(F)F)c2)CCCC[S+]1[O-]` (some centres not stated), the IC90 in the assay listed under Rattus norvegicus [1] (Rattus norvegicus, Aorta) came out at 0.8 µM.
Same read-out and setting: for `C/N=C(\S)[C@]1(c2cnc(-c3ccccc3)s2)CCCC[S+]1[O-]` (some centres not stated) the value was 4 µM.
On to `N/N=C(\S)[C@]1(c2cccnc2)CCCC[S+]1[O-]` (some centres not stated), for which, in the assay filed under Rattus norvegicus [1] (Rattus norvegicus, Aorta), the IC90 is over 30 µM.
In the assay listed under Rattus norvegicus [1], `C/N=C(/S)[C@]1(c2cccnc2)CCCC[S@@+]1[O-]` (stereo in doubt; 8a) [APRIKALIM] showed an IC90 of 0.7 µM.
As to `C/N=C(\SC)[C@]1(c2cccnc2)CCCC[S+]1[O-]` (some centres not stated), the IC90 in the assay listed under Rattus norvegicus [1] (Rattus norvegicus, Aorta) was over 30 µM.
In turn, `C/N=C(\S)[C@]1(c2ccc(Cl)cc2)CCCC[S+]1[O-]` (some centres not stated) showed an IC90 in the assay listed under Rattus norvegicus [1] (Rattus norvegicus, Aorta) of 2.8 µM.
On the same count and under the same terms, for `C/N=C(\S)[C@]1(c2ccc(Cl)nc2)CCCC[S+]1[O-]` (some centres not stated) the value was 0.3 µM; for `C/N=C(\S)C1(c2cccnc2)CCCCC1`, 3 µM.
In the assay filed under Rattus norvegicus [1] (Rattus norvegicus, Aorta), `CC(C)/N=C(\S)[C@]1(c2cccnc2)CCCC[S+]1[O-]` (some centres not stated) had an IC90 of 10 µM.
The same measure, in the same setting: then `O=C(O)CC/N=C(\S)[C@]1(c2cccnc2)CCCC[S+]1[O-]` (some centres not stated), with over 30 µM.
`C/N=C(\S)[C@]1(c2ccc(-c3ccccc3)cc2)CCCC[S+]1[O-]` (some centres not stated): in the assay listed under Rattus norvegicus [1] (Rattus norvegicus, Aorta), the IC90 turned out to be 12 µM.
On to `COC(=O)CC/N=C(\S)[C@]1(c2cccnc2)CCCC[S+]1[O-]` (some centres not stated), for which, in the assay listed under Rattus norvegicus [1] (Rattus norvegicus, Aorta), the IC90 is over 30 µM.
The compound `C/N=C(\S)[C@]1(c2nc3ccccc3s2)CCCC[S+]1[O-]` (some centres not stated) came in with an IC90 in the assay listed under Rattus norvegicus [1] (Rattus norvegicus, Aorta) of 29 µM.
The compound `C/N=C(\S)[C@]1(c2cccnc2)CCCO1` gave an IC90 in the assay filed under Rattus norvegicus [1] (Rattus norvegicus, Aorta) of over 30 µM.
